# Results published in ChEMBL document CHEMBL1153826, “Synthesis of dammarane-type triterpene derivatives and their ability to inhibit HIV and HCV proteases” (Bioorg Med Chem, 2009).
# The source made the active and inactive calls. The rule behind the calls is not given here.
# How the values were obtained:
# Protease = Protease (Human immunodeficiency virus 1, UniProt Q9YQ12); test: Inhibition of HIV1 protease by HPLC method
# [1] = Inhibition of HCV protease by fluorometric method; design: species or system Hepacivirus hominis
# Renin (Homo sapiens) = target: T1, Renin (Homo sapiens) (UniProt P00797); test: Inhibition of renin up to 1 ug/mL; conditions: in the assay text read “1 mg/mL” for “1 ug/mL”
# T1 sequence (whole entry): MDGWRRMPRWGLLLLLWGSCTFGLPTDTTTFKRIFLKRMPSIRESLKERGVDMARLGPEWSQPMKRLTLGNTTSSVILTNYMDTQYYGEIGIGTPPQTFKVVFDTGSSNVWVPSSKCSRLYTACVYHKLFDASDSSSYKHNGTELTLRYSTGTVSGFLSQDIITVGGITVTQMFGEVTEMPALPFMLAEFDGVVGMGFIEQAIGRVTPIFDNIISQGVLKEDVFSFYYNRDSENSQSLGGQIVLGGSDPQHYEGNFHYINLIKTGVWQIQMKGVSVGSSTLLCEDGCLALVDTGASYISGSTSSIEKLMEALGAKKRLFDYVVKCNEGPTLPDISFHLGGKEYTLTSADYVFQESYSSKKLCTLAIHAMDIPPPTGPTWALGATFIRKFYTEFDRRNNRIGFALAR
# Outline: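 Recombinant renin was mixed with the compound in DMSO in 384-well plates. Fresh FRET peptide substrate Arg-Glu(EDANS)-[…]Dabcyl)-Arg was added, then rotated 30 min at 37 °C. Read-out was fluorometric, with inhibition calculated as in the HCV protease assay. Ac-HPFV-(Sta)-LF-NH2 was the positive control.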
# [2] = Inhibition of trypsin up to 1 ug/mL; conditions: in the assay text read “1 mg/mL” for “1 ug/mL”
# Outline: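 Trypsin was mixed with the compound in DMSO and assay buffer in 384-well plates. Fresh HiLyte Fluor 488-labeled casein substrate was added with rotary shaking, then incubated 30 min at 37 °C. Fluorescence was read and inhibition calculated as in the HCV protease assay. Soybean trypsin–chymotrypsin inhibitor was the positive control.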
# Chain of Protease (Q9YQ12 whole entry): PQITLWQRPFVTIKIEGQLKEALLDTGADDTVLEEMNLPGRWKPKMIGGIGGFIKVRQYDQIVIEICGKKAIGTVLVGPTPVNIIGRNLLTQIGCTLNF
SMILES,IC50 (Protease) [µM],IC50 [1] [µM],Activity (Renin (Homo sapiens)),Activity [2]
CC1(C)CCC[C@](C)([C@H]2CC[C@]3(C)[C@@H]2[C@H](O)C[C@@H]2[C@@]4(C)CC[C@H](O)C(C)(C)[C@@H]4CC[C@]23C)O1 [PANAXADIOL],> 217,> 217,,
CC1(C)CCC[C@](C)([C@H]2CC[C@]3(C)[C@@H]2C(=O)C[C@@H]2[C@@]4(C)CCC(=O)C(C)(C)[C@@H]4CC[C@]23C)O1,> 218,72.3,,
CC1(C)CCC[C@](C)([C@H]2CC[C@]3(C)[C@@H]2[C@H](O)C[C@@H]2[C@@]4(C)CC[C@H](O)C(C)(C)[C@@H]4[C@@H](OC(=O)CC(C)(C)C(=O)O)C[C@]23C)O1,2.7,> 166,inactive,inactive
CC1(C)CCC[C@](C)([C@H]2CC[C@]3(C)[C@@H]2[C@H](O)C[C@@H]2[C@@]4(C)CC[C@H](OC(=O)CC(C)(C)C(=O)O)C(C)(C)[C@@H]4[C@@H](OC(=O)CC(C)(C)C(=O)O)C[C@]23C)O1,5.4,1.8,inactive,inactive
COC(=O)[C@@]1(O)C[C@]2(C)[C@H]3C[C@@H](O)[C@@H]4[C@@H]([C@@]5(C)CCCC(C)(C)O5)CC[C@@]4(C)[C@]3(C)CC(=O)[C@H]2C1(C)C,> 193,> 193,,
COC(=O)[C@@]1(O)C[C@]2(C)[C@H]3C[C@@H](O)[C@@H]4[C@@H]([C@@]5(C)CCCC(C)(C)O5)CC[C@@]4(C)[C@]3(C)CC[C@H]2C1(C)C,> 198,> 198,,
CC1(C)CCC[C@](C)([C@H]2CC[C@]3(C)[C@@H]2[C@H](O)C[C@@H]2[C@@]4(C)C[C@](O)(C(=O)O)C(C)(C)[C@@H]4CC[C@]23C)O1,10,> 204,,
CC1(C)CCC[C@](C)([C@H]2CC[C@]3(C)[C@@H]2[C@H](O)C[C@@H]2[C@@]4(C)CCC(=O)C(C)(C)[C@@H]4C(=O)C[C@]23C)O1,42.3,> 213,,
CC1(C)CCC[C@](C)([C@H]2CC[C@]3(C)[C@@H]2[C@H](O)C[C@@H]2[C@@]4(C)C=C(O)C(=O)C(C)(C)[C@@H]4CC[C@]23C)O1,28.5,> 212,,
CC1(C)CCC[C@](C)([C@H]2CC[C@]3(C)[C@@H]2[C@H](O)C[C@@H]2[C@@](C)(CC(=O)O)[C@H](C(C)(C)C(=O)O)CC[C@]23C)O1,11.9,> 198,inactive,inactive
CC1(C)CCC[C@](C)([C@H]2CC[C@]3(C)[C@@H]2C(=O)C[C@@H]2[C@@]4(C)CC[C@H](OC(=O)CC(C)(C)C(=O)O)C(C)(C)[C@@H]4CC[C@]23C)O1,6.5,62.2,inactive,inactive
CC1(C)CCC[C@](C)([C@H]2CC[C@]3(C)[C@@H]2[C@H](O)C[C@@H]2[C@@]4(C)CC[C@H](OC(=O)CC(C)(C)C(=O)O)C(C)(C)[C@@H]4CC[C@]23C)O1,2.7,30.4,inactive,inactive
CC1(C)CCC[C@](C)([C@H]2CC[C@]3(C)[C@@H]2[C@H](O)C[C@@H]2[C@@]4(C)CC[C@H](O)C(C)(C)[C@@H]4[C@@H](O)C[C@]23C)O1 [PANAXATRIOL],> 210,> 210,,
CC1(C)CCC[C@](C)([C@H]2CC[C@]3(C)[C@@H]2C(=O)C[C@@H]2[C@@](C)(CC(=O)O)[C@H](C(C)(C)C(=O)O)CC[C@]23C)O1,22.8,9.1,inactive,inactive
CC1(C)CCC[C@](C)([C@H]2CC[C@]3(C)[C@@H]2[C@H](O)C[C@@H]2[C@@]4(C)CCC(=O)C(C)(C)[C@@H]4CC[C@]23C)O1,39.4,> 218,,
CC1(C)CCC[C@](C)([C@H]2CC[C@]3(C)[C@@H]2C(=O)C[C@@H]2[C@@]4(C)CCC(=O)C(C)(C)[C@@H]4C(=O)C[C@]23C)O1,24.2,> 213,,
CC1(C)CCC[C@](C)([C@H]2CC[C@]3(C)[C@@H]2C(=O)C[C@@H]2[C@@]4(C)CC[C@H](OC(=O)CC(C)(C)C(=O)O)C(C)(C)[C@@H]4[C@@H](OC(=O)CC(C)(C)C(=O)O)C[C@]23C)O1,10.9,18.9,inactive,inactive
CC1(C)CCC[C@](C)([C@H]2CC[C@]3(C)[C@@H]2[C@H](O)C[C@@H]2[C@@]4(C)C[C@](O)(C(=O)O)C(C)(C)[C@@H]4C(=O)C[C@]23C)O1,29.9,> 213,,
CC1(C)CCC[C@](C)([C@H]2CC[C@]3(C)[C@@H]2[C@H](O)C[C@@H]2[C@@]4(C)CC[C@H](OC(=O)CC(C)(C)C(=O)O)C(C)(C)[C@@H]4[C@@H](O)C[C@]23C)O1,3.9,> 166,inactive,inactive
